Data taken from ChEMBL document CHEMBL1165965, “Synthesis and structure-activity relationships of 1,2,3,4-tetrahydropyrido[2,3-b]pyrazines as potent and selective inhibitors of the anaplastic lymphoma kinase” (Bioorg Med Chem, 2010).

Columns and labels:
[1] = target: Serine/threonine-protein kinase pim-1 (Homo sapiens) (UniProt P11309); test: Inhibition of PIM1 at 1 uM
[2] = target: Insulin receptor-related protein (Homo sapiens) (UniProt P14616); test: Inhibition of INSRR at 1 uM
Procedure, shortened: (§1)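 Single-concentration screen on the Ambit KINOMEscan platform, run against a panel of 250–400 kinases. Per-kinase inhibition was also summarized as S(90), the fraction of kinases inhibited by more than 90%.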

[3] = target: T1, Serine/threonine-protein kinase NLK (Homo sapiens) (UniProt Q9UBE8); test: Inhibition of NLK at 1 uM
T1 sequence (whole entry): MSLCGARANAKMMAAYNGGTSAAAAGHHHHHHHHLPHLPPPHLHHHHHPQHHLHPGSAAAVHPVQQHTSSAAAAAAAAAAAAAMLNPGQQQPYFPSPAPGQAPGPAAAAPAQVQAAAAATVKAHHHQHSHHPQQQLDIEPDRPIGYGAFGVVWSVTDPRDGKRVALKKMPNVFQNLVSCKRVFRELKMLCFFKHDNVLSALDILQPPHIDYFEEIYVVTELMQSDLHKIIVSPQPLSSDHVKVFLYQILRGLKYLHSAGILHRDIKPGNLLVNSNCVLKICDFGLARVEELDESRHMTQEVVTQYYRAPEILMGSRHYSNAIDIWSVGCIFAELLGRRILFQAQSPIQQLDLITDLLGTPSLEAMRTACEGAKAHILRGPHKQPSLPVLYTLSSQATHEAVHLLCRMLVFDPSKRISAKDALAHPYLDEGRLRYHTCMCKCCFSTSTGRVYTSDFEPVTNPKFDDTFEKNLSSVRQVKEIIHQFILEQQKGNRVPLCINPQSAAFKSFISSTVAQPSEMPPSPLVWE

[4] = target: Glycogen synthase kinase-3 alpha (Homo sapiens) (UniProt P49840); test: Inhibition of GSK3A at 1 uM; procedure, shortened: as §1
[5] = target: Ribosomal protein S6 kinase alpha-4 (Homo sapiens) (UniProt O75676); test: Inhibition of RPS6KA4 N-terminal domain1 at 1 uM
[6] = target: T2, Serine/threonine-protein kinase 17B (Homo sapiens) (UniProt O94768); test: Inhibition of DRAK2 at 1 uM
T2 sequence (whole entry): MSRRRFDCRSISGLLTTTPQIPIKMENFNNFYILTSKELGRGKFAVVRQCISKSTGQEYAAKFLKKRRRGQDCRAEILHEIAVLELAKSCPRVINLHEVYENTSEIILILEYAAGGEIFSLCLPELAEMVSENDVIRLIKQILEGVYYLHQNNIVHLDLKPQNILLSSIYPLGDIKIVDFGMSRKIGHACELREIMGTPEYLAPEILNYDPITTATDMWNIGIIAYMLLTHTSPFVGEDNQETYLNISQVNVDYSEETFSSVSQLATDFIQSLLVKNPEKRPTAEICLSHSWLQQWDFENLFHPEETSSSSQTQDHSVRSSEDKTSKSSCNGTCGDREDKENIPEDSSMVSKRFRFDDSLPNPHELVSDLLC

[7] = target: Casein kinase I isoform epsilon (Homo sapiens) (UniProt P49674); test: Inhibition of CSNK1E at 1 uM
Procedure, shortened: (§2)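 Single-concentration screen using Ambit Bioscience KINOMEscan technology across a panel of 250–400 kinases. Per-kinase inhibition from this screen was summarized as S(90), the fraction of kinases inhibited by more than 90%.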

[8] = target: T3, Tyrosine-protein kinase TXK (Homo sapiens) (UniProt P42681); test: Inhibition of TXK at 1 uM
T3 sequence (whole entry): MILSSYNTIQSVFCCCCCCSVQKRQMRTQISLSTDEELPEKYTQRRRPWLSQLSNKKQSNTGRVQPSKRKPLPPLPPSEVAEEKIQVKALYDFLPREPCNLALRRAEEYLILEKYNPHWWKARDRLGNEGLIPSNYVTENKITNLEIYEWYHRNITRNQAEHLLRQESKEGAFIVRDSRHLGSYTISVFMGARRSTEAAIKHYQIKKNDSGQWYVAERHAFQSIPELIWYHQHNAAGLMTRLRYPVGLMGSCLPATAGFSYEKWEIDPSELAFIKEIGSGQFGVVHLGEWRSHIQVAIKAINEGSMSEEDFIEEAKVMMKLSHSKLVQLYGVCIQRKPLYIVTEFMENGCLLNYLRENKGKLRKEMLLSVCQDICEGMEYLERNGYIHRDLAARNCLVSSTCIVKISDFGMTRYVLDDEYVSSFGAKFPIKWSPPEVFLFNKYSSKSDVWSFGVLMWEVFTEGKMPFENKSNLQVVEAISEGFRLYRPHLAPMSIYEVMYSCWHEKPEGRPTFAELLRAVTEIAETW

[9] = target: Tyrosine-protein kinase Yes (Homo sapiens) (UniProt P07947); test: Inhibition of YES at 1 uM
[10] = target: Casein kinase I isoform delta (Homo sapiens) (UniProt P48730); test: Inhibition of CSNK1D at 1 uM; procedure, shortened: as §2
[11] = target: T4, Tyrosine-protein kinase ITK/TSK (Homo sapiens) (UniProt Q08881); test: Inhibition of ITK at 1 uM; procedure, shortened: as §1
T4 sequence (whole entry): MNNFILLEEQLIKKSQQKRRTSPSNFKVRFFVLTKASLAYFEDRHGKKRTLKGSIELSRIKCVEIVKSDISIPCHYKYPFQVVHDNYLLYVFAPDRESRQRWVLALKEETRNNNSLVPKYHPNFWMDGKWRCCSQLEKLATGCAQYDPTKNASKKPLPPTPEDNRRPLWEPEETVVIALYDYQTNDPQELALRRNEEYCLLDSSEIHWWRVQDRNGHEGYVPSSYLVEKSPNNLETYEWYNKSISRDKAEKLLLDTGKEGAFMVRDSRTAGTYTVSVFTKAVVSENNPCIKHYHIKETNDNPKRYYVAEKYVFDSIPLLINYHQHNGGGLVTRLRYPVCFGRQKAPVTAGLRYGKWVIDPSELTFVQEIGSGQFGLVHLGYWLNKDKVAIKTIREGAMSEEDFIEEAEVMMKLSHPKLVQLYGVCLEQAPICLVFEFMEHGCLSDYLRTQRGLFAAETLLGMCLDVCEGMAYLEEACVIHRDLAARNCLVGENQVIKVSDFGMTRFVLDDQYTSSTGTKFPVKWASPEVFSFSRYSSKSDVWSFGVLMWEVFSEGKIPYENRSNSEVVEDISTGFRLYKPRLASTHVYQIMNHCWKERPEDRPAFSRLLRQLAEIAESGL

Chain of Casein kinase I isoform epsilon (Homo sapiens) (P49674 whole entry, looked up, canonical isoform): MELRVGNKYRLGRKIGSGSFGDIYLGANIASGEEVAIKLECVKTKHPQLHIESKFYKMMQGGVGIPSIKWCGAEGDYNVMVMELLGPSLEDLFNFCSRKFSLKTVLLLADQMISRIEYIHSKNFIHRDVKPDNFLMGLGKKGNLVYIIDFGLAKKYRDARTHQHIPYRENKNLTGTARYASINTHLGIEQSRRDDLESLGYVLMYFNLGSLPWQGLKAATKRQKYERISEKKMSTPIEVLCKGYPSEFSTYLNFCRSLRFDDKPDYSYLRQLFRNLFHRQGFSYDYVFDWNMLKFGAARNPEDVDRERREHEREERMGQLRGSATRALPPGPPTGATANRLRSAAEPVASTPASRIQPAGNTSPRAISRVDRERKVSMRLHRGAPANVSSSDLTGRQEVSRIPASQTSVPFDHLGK
Chain of Tyrosine-protein kinase Yes (Homo sapiens) (P07947 2-543 limits assumed): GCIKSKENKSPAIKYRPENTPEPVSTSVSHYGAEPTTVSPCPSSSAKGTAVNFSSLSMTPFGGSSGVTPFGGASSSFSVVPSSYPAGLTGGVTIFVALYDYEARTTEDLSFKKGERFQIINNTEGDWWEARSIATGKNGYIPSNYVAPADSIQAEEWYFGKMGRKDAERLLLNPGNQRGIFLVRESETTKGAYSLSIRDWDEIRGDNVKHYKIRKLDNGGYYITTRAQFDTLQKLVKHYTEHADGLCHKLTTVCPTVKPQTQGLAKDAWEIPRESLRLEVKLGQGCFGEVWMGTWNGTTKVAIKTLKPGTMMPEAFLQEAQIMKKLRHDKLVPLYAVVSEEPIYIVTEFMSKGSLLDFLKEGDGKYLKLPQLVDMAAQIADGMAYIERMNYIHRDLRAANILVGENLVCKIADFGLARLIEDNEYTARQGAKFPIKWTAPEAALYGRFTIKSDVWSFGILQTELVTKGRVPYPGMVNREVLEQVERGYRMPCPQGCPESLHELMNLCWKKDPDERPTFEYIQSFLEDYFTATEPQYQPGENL
Chain of Serine/threonine-protein kinase pim-1 (Homo sapiens) (P11309 whole entry, looked up): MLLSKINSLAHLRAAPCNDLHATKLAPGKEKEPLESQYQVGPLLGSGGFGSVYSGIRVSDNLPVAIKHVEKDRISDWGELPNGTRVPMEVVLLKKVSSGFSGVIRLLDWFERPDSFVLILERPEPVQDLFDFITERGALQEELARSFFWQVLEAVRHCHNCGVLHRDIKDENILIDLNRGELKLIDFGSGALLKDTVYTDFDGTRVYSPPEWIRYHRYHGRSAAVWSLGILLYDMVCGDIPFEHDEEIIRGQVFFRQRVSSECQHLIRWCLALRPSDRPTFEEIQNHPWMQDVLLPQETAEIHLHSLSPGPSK
Chain of Ribosomal protein S6 kinase alpha-4 (Homo sapiens) (O75676 whole entry, looked up, the tested form may be a part): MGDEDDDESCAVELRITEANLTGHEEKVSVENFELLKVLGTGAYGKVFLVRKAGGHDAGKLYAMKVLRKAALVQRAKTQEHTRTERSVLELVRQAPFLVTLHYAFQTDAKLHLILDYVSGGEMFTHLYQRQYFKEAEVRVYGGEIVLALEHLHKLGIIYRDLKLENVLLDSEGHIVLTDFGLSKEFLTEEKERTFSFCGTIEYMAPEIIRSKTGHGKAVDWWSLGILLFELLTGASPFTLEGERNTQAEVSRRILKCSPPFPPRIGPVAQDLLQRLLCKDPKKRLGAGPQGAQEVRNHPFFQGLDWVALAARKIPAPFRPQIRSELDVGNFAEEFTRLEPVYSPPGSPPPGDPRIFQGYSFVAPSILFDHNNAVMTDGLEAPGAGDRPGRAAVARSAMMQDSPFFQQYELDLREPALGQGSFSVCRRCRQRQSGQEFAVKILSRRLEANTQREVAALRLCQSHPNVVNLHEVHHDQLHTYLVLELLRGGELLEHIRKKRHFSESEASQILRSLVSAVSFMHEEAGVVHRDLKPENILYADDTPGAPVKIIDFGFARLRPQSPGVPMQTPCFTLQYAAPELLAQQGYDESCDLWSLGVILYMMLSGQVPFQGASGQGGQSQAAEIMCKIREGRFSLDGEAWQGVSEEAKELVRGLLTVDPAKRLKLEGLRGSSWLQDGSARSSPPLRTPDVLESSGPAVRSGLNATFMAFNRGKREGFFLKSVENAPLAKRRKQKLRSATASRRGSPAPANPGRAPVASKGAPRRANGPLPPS
Chain of Insulin receptor-related protein (Homo sapiens) (P14616 27-742 limits assumed): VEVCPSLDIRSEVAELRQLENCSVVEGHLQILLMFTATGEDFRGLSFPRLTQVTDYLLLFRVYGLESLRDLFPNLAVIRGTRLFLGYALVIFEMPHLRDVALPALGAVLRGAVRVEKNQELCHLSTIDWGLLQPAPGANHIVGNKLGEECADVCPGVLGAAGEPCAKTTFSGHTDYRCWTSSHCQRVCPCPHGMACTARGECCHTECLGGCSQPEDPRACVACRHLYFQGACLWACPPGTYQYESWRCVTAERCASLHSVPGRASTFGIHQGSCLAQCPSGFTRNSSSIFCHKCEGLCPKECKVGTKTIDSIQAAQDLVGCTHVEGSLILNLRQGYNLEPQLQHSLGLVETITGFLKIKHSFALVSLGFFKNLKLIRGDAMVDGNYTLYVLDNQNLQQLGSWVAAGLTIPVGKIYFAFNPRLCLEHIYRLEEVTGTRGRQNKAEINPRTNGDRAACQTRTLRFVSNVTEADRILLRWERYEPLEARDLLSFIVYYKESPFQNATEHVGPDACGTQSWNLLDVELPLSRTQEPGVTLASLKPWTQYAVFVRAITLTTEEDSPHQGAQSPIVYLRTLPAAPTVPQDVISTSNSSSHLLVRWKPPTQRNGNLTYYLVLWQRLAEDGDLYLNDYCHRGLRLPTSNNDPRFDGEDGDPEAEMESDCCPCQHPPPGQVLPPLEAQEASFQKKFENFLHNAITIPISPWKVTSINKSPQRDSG
Chain of Insulin receptor-related protein (Homo sapiens) (P14616 747-1297 limits assumed): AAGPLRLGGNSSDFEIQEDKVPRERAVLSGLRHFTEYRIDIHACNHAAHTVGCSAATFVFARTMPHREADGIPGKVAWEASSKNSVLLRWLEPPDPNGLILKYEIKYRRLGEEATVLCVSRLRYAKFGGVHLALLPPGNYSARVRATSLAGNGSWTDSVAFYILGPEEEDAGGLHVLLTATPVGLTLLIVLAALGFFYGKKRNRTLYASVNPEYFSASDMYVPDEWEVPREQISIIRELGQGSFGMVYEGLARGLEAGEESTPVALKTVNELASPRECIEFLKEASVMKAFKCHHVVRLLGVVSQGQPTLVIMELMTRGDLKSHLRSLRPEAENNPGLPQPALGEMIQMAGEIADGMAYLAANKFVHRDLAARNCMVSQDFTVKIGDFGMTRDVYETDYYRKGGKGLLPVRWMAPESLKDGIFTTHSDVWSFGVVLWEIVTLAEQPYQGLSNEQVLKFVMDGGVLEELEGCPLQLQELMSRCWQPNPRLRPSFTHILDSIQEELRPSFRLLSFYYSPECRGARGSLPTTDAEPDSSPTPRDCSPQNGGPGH
Chain of Casein kinase I isoform delta (Homo sapiens) (P48730 whole entry, looked up, canonical isoform): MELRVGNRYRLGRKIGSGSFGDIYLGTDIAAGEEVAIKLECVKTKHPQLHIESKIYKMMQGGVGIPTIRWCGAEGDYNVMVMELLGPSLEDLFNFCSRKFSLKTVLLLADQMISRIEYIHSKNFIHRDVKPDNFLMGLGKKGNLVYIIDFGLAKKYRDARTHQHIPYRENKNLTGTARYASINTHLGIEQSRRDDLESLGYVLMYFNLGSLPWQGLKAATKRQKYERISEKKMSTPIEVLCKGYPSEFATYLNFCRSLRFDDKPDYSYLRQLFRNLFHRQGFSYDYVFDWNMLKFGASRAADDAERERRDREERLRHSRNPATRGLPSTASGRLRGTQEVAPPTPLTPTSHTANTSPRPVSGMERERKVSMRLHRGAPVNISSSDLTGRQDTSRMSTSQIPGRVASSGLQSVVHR
Chain of Glycogen synthase kinase-3 alpha (Homo sapiens) (P49840 2-483 limits assumed): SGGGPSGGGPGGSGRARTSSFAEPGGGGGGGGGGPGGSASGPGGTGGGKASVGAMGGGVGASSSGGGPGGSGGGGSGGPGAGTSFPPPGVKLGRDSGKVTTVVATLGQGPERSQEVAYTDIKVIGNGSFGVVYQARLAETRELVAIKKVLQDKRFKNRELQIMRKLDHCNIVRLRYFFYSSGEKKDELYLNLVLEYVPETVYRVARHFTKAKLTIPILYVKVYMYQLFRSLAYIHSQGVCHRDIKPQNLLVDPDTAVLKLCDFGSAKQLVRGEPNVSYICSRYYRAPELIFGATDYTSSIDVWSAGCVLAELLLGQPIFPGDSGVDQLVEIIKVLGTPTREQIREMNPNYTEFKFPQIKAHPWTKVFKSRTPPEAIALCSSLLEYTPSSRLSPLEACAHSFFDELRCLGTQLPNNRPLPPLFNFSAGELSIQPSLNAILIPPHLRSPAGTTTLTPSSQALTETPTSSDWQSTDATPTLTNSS

Row | inhibition [1] | inhibition [2] | inhibition [3] | inhibition [4] | inhibition [5] | inhibition [6] | inhibition [7] | inhibition [8] | inhibition [9] | inhibition [10] | inhibition [11] | Structure (SMILES)
1 | < 50% | < 50% | < 50% | < 50% | < 50% | < 50% | < 50% | < 50% | < 50% | < 50% | < 50% | CC(=O)N1CCN(c2cc(-c3cnc4c(c3)N(Cc3cc(Cl)ccc3C(F)(F)F)CCN4)ccn2)CC1
2 | < 50% | < 50% | < 50% | < 50% | < 50% |  | < 50% | < 50% | < 50% | < 50% | < 50% | O=C(O)c1ccc(-c2cnc3c(c2)N(Cc2cc(Cl)ccc2C(F)(F)F)CCN3)cc1
3 | < 50% | < 50% | < 50% | < 50% | < 50% |  | < 50% | < 50% | < 50% | < 50% | < 50% | O=C(c1ccc(-c2cnc3c(c2)N(Cc2cc(Cl)ccc2C(F)(F)F)CCN3)cc1)N1CCCCC1
4 | < 50% | < 50% | < 50% | < 50% | < 50% | < 50% | < 50% | < 50% | < 50% | < 50% | < 50% | CN1CCN(c2ccc(-c3cnc4c(c3)N(Cc3cc(Cl)ccc3C(F)(F)F)CCN4)cn2)CC1
5 | < 50% | < 50% | < 50% | < 50% | < 50% | < 50% | < 50% | < 50% | < 50% | < 50% | < 50% | CN1CCN(c2ccc(-c3cnc4c(c3)N(Cc3cc(F)ccc3F)CCN4)cn2)CC1
6 | < 50% | < 50% | < 50% | < 50% | < 50% | < 50% | < 50% | < 50% | < 50% | < 50% | < 50% | CN1CCN(c2ccc(-c3cnc4c(c3)N(Cc3cc(Cl)ccc3Cl)CCN4)cn2)CC1
7 | < 50% | < 50% | < 50% | < 50% | < 50% |  | < 50% | < 50% | < 50% | < 50% | < 50% | COC1CCN(C(=O)c2ccc(-c3cnc4c(c3)N(Cc3cc(Cl)ccc3C(F)(F)F)CCN4)cc2)CC1
8 | < 50% | < 50% | < 50% | < 50% | < 50% | < 50% | < 50% | < 50% | < 50% | < 50% | < 50% | CN1CCN(c2ccc(-c3cnc4c(c3)N(Cc3c(F)ccc(F)c3Cl)CCN4)cn2)CC1
9 | < 50% | < 50% | < 50% | < 50% | < 50% | < 50% | < 50% | < 50% | < 50% | < 50% | < 50% | FC(F)(F)c1ccc(Cl)cc1CN1CCNc2ncc(-c3ccnc(N4CCNCC4)c3)cc21
10 | < 50% | < 50% | < 50% | < 50% | < 50% |  | < 50% | < 50% | < 50% | < 50% | < 50% | O=C(c1ccc(-c2cnc3c(c2)N(Cc2cc(Cl)ccc2C(F)(F)F)CCN3)cc1)N1CCC(N2CCCC2)CC1
